# Shown are actives, neighbours in structure and some others; about 11% of the full set was active somewhere.
# Diaph act CS: compounds boosting diaphorase resazurin reduction – biochemical, uHTS, resorufin fluorescence, counter-screen for diaphorase-coupled primary assays, primary screen | Diaphorase/resazurin coupled assay, 16 min; active compounds read high; 1 = vehicle wells, 0 = NADH-free wells | activation factor at 20 µM | 190,000 tested, 0.005% active | AID 1229, 2008;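 active means diaphorase activity raised at least twofold by the compound at 20 µM; inactive means activation factor below 2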
#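 Assay system: Purified diaphorase enzyme from Clostridium kluyveri | Amount: Enzyme 0.07 U/mL final | Dosing: Compound 20 µM once, DMSO 1% | Timing: 16 min reaction at room temperature | Detection: Fluorescence, excitation 544 nm and emission 590 nm | Evaluation: Higher resorufin formation from activation or reduction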
# WT yeast gro inh: growth inhibition of WT strain, primary screen, mitochondrial fusion inhibitor project, WT and mutant strains, chemical genetic. mitochondrial fusion phenotypic screen. inhibition, % at 10 µM. 190,000 tested, 2.1% active. AID 1362, 2008; in the data active means inhibition above about 58%; tested in S. cerevisiae
# Diaphorase inh: diaphorase inhibitors and chemical oxidizers, primary screen, counter-screen for diaphorase-coupled primary assays, biochemical, uHTS, resorufin fluorescence; 190,000 tested, 0.69% active; inhibition, % at 20 µM; AID 1217, 2008; diaphorase resazurin-to-resorufin fluorescence, NADH, 16 min; bacterial (C. kluyveri) enzyme, not human;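 active means primary screen inhibition at 20 µM above a set limit, cut at about 50% in these data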;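 further: plate controls were DMSO with full reaction for no effect and wells lacking NADH for full effect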
#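 Test system: Clostridium kluyveri diaphorase enzyme / Quantity: diaphorase at 0.14 U/mL in enzyme working solution / Incubation: 16-min room-temperature incubation before reading / Benchmarks: NADH-free wells as positive control, DMSO-only neutral wells / Signal: resorufin fluorescence 544/590 nm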
# G6PDH CS: L. mesenteroides G6PDH inhibitors, counter-screen for G6PDH-coupled screening assays, biochemical, Leuconostoc mesenteroides enzyme. glucose-6-phosphate dehydrogenase [Leuconostoc mesenteroides]. Purified L. mesenteroides G6PDH, diaphorase/resazurin coupled fluorescence, 45 min. inhibition, % at 5 µM. 200,000 tested, 0.12% active. AID 1020, 2008
# L major viab: Leishmania major promastigote growth inhibition, primary screen; 200,000 tested, 9% active; AID 1063, 2008; Leishmania major promastigotes, resazurin fluorescence viability; inhibition, % at 10 µM;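 further: promastigotes grown with compound for 44 hours at 28 °C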
# L major 1uM: Leishmania major promastigote growth inhibition, confirmation, 1 µM repeat of primary hits | inhibition, % at 1 µM | 1,100 tested, 13% active | L. major promastigote growth, resazurin fluorescence, 48 h | AID 1258, 2008 | shares compounds with L major viab;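 active means inhibition above about 50% in both repeat tests, limit read from the data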
# Starred values were filed as active, the others as inactive; nt = no result shown. Unless noted, no stated cut-off is given here; in the data, active means inhibition above about 50%; inactive means the rest.
SMILES,Diaph act CS,WT yeast gro inh,Diaphorase inh,G6PDH CS,L major viab,L major 1uM
CCOc1ncccc1C(=O)Nc1ccc(F)c(Cl)c1,0.9,35,8,-1,-4,nt
O=S(=O)(NC(=NCCc1ccc(Cl)cc1)c1ccccc1Cl)c1cccs1,0.7,5,31,5,100*,-5
CCN(CC)C(=O)c1sc(NC(=O)Cc2ccccc2)c(C#N)c1C,1,14,-5,7,-4,nt
COc1ccc(CCNC(=O)c2cc(-c3ccc(Cl)c(Cl)c3)oc2C)cc1,0.9,40,10,-14,2,nt
COC(=O)c1ccc(OC(=O)CCc2cc(OC)c(OC)c(OC)c2)cc1,1.1,-12,-10,-1,1,nt
Cc1ccc(N/N=C(\C#N)C(=N)N2CCCCCC2)cc1,1,19,-3,-4,61*,-1
O=C(NC(=S)N1CCN(c2ccc(C(F)(F)F)cc2[N+](=O)[O-])CC1)c1cccs1,0.9,59,15,-12,34,nt
Cc1ccc2[nH]c3c(=O)n(CCN4CCNCC4)cnc3c2c1,0.8,18,16,12,-3,nt
C=CCc1ccc(OCCOc2ccc(/C=N/n3cnnc3)cc2OCC)c(OC)c1,1,33,4,4,37,nt
CCOC(=O)c1ccc(Nc2nc(C(=O)OCC)nc3ccccc23)cc1,0.9,5,10,11,26,nt
CC(C)(C)c1cc(C(=O)NCCN2CCCC2)cc(C(C)(C)C)c1,1,6,3,2,19,nt
COc1ccccc1N1CCN(S(=O)(=O)c2c(C)[nH]c(=O)[nH]c2=O)CC1,0.9,4,9,0,-1,nt
CC(C)(C)c1ccc(OCCNC(=O)c2ncn[nH]2)cc1,0.9,-9,15,6,70*,-7
COc1ccc(C(=O)C(CN2CCOCC2)c2ccccc2)cc1F (centres undefined),0.9,61*,10,-3,100*,86*
COC(=O)c1cc2nc(-c3ccccc3)cc(C)n2n1,0.8,15,23,-14,-3,nt
Cc1ccc(-n2nnnc2CCl)cc1,1.1,-10,-7,10,96*,15
CCC(CC)NCC(O)COc1ccc(Br)cc1 (centres undefined),0.9,15,8,6,66*,6
O=c1c2c3n(c(=S)nc2[nH]n1-c1ccccc1)CCCCC3,0.7,17,26,0,38,nt
COC(=O)C(CC(=O)c1ccc(Br)cc1)n1ccnc1 (centres undefined),1,23,3,-6,79*,26
Cc1cc(C)c(C(=O)c2ccc(C(=O)N(C(C)C)C(C)C)cc2)c(C)c1,0.9,11,9,17,86*,-11
Brc1ccc2c(c1)OCCOCCOCCOCCOCCO2,0.8,2,19,27,-3,nt
Cc1nn(-c2cccc(Cl)c2)c2nc(-c3ccco3)cc(C(=O)O)c12,0.7,-2,34,7,-2,nt
CN1/C(=C\C(=O)C(F)F)C(C)(C)c2ccccc21,0.8,11,17,24,0,nt
C=CC[N+](C)(C)CCCNC(=O)/C=N/O,1,10,-3,20,73*,-8
Cc1nn(Cc2n[nH]c(=S)n2Cc2ccccc2)c(C)c1Cl,0.9,8,7,10,90*,-11
SMILES,Diaph act CS,WT yeast gro inh,Diaphorase inh,G6PDH CS,L major viab,L major 1uM
CN1CCC(OC(=O)c2ccccc2Cl)CC1,1,-10,-3,11,76*,-1
COc1ccccc1C(=O)NCC(=O)NNc1ncnc(N)c1[N+](=O)[O-],1,4,5,8,-8,nt
O=[N+]([O-])c1cc(Cl)ccc1-c1nc(-c2ccccc2)no1,0.8,37,18,-14,89*,-21
Cn1ccnc1SCC(=O)Nc1nc2c(F)c(F)c(F)cc2s1,1,-12,4,2,-3,nt
O=C(NNc1cc(N2CCOCC2)nc(N2CCOCC2)n1)c1ccc(Cl)cc1Cl,0.9,-5,12,15,28,nt
CCN(CC(O)Cn1c2ccccc2c2ccccc21)S(=O)(=O)c1ccc(C)cc1 (centres undefined),0.6,34,35,3,100*,-10
COCCN1C(=O)Cc2c1nc(N)c1c(N)nc(N3CCN(c4ccc(F)cc4)CC3)c(C#N)c21,0.6,-7,43,4,-7,nt
CCCCC(CC)C(=O)NCC(C)NC(=O)C(CC)CCCC (centres undefined),0.9,-29,11,10,61*,-9
CCOC(=O)c1c(C)[nH]c(C)c1C(=O)COC(=O)c1ccc(OC)c(OC)c1,0.9,0,14,3,-6,nt
CN(C)CCCN=c1cc(-c2ccccc2)oc2ccc(Cl)cc12,1.1,57,-8,15,100*,89*
C/C(N)=C(/C#N)C(=O)CSc1nnc(Nc2ccccc2)s1,0.9,2,7,-4,54*,-15
CCn1cc(C(=O)OCc2ccc(F)cc2)c(=O)c2ccc(C)nc21,0.8,4,20,22,50*,-2
Cc1ccc(-c2csc(=S)n2CC(=O)OCC(=O)NC(C)C(C)C)cc1 (centres undefined),0.8,14,19,4,64*,-19
OC12CCCCC1C(c1ccc3c(c1)OCO3)N(Cc1ccccc1F)CC2 (centres undefined),0.8,8,18,3,60*,3
O=C(Nn1c(C2CCCCC2)nc2ccccc2c1=O)c1ccc([N+](=O)[O-])cc1,0.8,28,18,1,0,nt
COC(=O)C(=C/C(C)=C/c1cccs1)C(=O)OC,0.9,11,14,4,62*,21
O=C(CC1C(=O)NCCN1Cc1ccoc1)NCCCn1ncc2ccccc21 (centres undefined),0.7,6,29,11,0,nt
O=C(c1sc2ccccc2c1Cl)N(Cc1ccccc1Cl)C1CCS(=O)(=O)C1 (centres undefined),0.9,5,12,3,100*,-2
Nc1ccc2nc(SCc3ccc([N+](=O)[O-])cc3)sc2c1,0.7,-11,26,5,69*,11
CC(=O)c1c(N2CCN(c3cccc(Cl)c3)CC2)nc(=S)n(-c2ccccc2)c1C,0.4,9,61*,-4,91*,-9
O=C(CSc1ccc2nnc(-c3ccccn3)n2n1)Nc1ccc2c(c1)OCO2,0.9,-3,12,-6,-4,nt
CC(CCc1ccco1)NC(=O)Cn1ncc2c1-c1ccccc1OC2 (centres undefined),0.6,-8,38,-4,-3,nt
Cc1c(C=O)c(Cl)n(C)c(=O)c1C#N,0.6,4,44,17,-7,nt

# Compound activity deposited in PubChem BioAssay by several laboratories.
